Source: ChEMBL document CHEMBL3785020, “Discovery of novel sesquistilbene indanone analogues as potent anti-inflammatory agents” (Eur J Med Chem, 2016)
Converted amounts (≈) assume the structure as drawn. The source made the active and inactive calls. No cut-off for these calls is given here.

How the values were obtained:
[1] = system: RAW264.7; test: Antiinflammatory activity against LPS-induced mouse RAW264.7 cells assessed as inhibition of NO production at 50 uM preincubated for 4 hrs followed by LPS stimulation for 24 hrs by Griess reaction; assay type: functional
Procedure, shortened: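 RAW264.7 cells in DMEM with 5% FBS at 37 °C and 5% CO2 were pretreated at 50 µM for 4 h, then stimulated with or without LPS (1 µg/mL) for 24 h. Nitrite in the supernatant was measured by Griess reagent at 540 nm against a NaNO2 standard curve. At least three independent experiments, each in duplicate; means ± SEM.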

[2] = system: RAW264.7; test: Effect of ERK phosphorylation in LPS-induced mouse RAW264.7 cells preincubated with the compound followed by LPS-stimulation for 45 mins by Western blot analysis; assay type: cell-based
[3] = system: RAW264.7; test: Inhibition of JNK phosphorylation in LPS-induced mouse RAW264.7 cells preincubated with the compound followed by LPS-stimulation for 45 mins by Western blot analysis; assay type: cell-based
[4] = molecular target: MAP kinase p38 (Mus musculus) (UniProt P47811+O08911+Q9WUI1+Q9Z1B7); test: Effect of p38 phosphorylation in LPS-induced mouse RAW264.7 cells preincubated with the compound followed by LPS-stimulation for 45 mins by Western blot analysis; assay type: cell-based
[5] = system: RAW264.7; test: Antiinflammatory activity against LPS-induced mouse RAW264.7 cells assessed as inhibition of NO production at preincubated for 4 hrs followed by LPS stimulation for 24 hrs by Griess reaction; assay type: functional, cell-based
Procedure, shortened: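 Cells were pretreated for 4 h, then stimulated with LPS (1 µg/mL) for 24 h. Supernatant was mixed with an equal volume of Griess reagent, and nitrite was read at 540 nm against a NaNO2 standard curve. IC50 was obtained by curve fitting.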

[6] = system: RAW264.7; test: Antiinflammatory activity against LPS-induced mouse RAW264.7 cells assessed as downregulation of COX2 expression preincubated for 4 hrs followed by LPS stimulation for 24 hrs by Western blot analysis; assay type: functional, cell-based
Procedure, shortened: (§1)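 Cells serum-starved overnight, pretreated at 12.5-50 µM, then stimulated with LPS 1 µg/mL for 24 h. Whole-cell lysates were made in RIPA buffer with protease and phosphatase inhibitors, and 30 µg protein was loaded. Blots used iNOS (1:500) or COX-2 (1:10000) antibodies with HRP secondary and ECL detection. Signals were normalised to β-actin and expressed as fold of control. At least three independent experiments, each in duplicate.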

[7] = system: RAW264.7; test: Downregulation of TLR4 expression in LPS-induced mouse RAW264.7 cells preincubated with compound followed by LPS-stimulation for 45 mins by Western blot analysis; assay type: functional, cell-based
[8] = system: RAW264.7; test: Antiinflammatory activity against LPS-induced mouse RAW264.7 cells assessed as downregulation of iNOS expression preincubated for 4 hrs followed by LPS stimulation for 24 hrs by Western blot analysis; assay type: functional, cell-based; procedure, shortened: as §1
[9] = molecular target: Transcription factor p65 (Mus musculus) (UniProt Q04207); test: Inhibition of LPS-stimulated NFkappaB p65 nuclear translocation in mouse RAW264.7 cells preincubated with compound followed by LPS-stimulation for 2 hrs by Western blot analysis; assay type: cell-based
Sequence of Transcription factor p65 (Mus musculus) (Q04207 whole entry): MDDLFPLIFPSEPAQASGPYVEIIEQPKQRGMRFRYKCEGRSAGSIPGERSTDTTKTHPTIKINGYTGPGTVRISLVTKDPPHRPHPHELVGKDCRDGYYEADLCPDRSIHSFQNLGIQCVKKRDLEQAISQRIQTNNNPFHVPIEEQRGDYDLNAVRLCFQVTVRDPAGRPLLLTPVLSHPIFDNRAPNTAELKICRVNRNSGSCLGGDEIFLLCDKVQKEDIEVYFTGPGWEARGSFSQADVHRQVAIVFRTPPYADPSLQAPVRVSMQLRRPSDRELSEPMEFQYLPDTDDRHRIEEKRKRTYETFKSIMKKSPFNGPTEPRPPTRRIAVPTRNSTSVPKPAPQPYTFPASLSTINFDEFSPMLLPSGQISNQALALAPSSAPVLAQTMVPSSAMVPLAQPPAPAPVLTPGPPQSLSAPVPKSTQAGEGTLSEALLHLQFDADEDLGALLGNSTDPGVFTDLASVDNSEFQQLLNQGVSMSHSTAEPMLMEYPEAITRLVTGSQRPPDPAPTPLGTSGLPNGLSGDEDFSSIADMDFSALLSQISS
Procedure, shortened: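 Cells were pretreated at 12.5-50 µM, then stimulated with LPS (1 µg/mL) for 2 h. Nuclear and cytoplasmic fractions were prepared with an extraction kit and blotted for NF-κB p65 (1:1000). β-actin was the cytoplasmic loading control and lamin the nuclear one. At least three independent experiments in duplicate.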

[10] = Lipophilicity, logP of the compound; assay type: physicochemical; conditions: octanol/water
[11] = system: Mus musculus; test: Acute toxicity in po dosed Kunming mouse after 14 days by Bliss method; conditions: in vivo, 336 h
[12] = Solubility in water at pH 6.8; assay type: physicochemical
[13] = Solubility in water at pH 7.4; assay type: physicochemical
[14] = (§2) Acute toxicity in ip dosed Kunming mouse after 14 days by Bliss method; assay type: organism-based; conditions: Kunming, in vivo
[15] = system: Mus musculus; test: Acute toxicity in ip dosed Kunming mouse assessed as mortality after 7 days by Bliss method; assay type: organism-based; conditions: in vivo, 168 h
[16] = Solubility in water at pH 1.2; assay type: physicochemical
[17] = system: RAW264.7; test: Cytotoxicity against mouse RAW264.7 cells assessed as cell viability up to 50 uM by MTT assay; assay type: cell-based
Procedure, shortened: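 MTT assay after 12.5-50 µM treatment with LPS stimulation for 24 h. Medium was replaced, then MTT was added to a final 0.5 mg/mL and incubated 4 h at 37 °C. Formazan was dissolved in DMSO and absorbance read at 570 nm. At least three independent experiments in duplicate.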

[18] = system: Mus musculus; test: as §2; assay type: organism-based; conditions: in vivo, 336 h

| Compound | inhibition at 50 µM [1] [%] | also measured |
| --- | --- | --- |
| COc1ccc([C@@H]2C(=O)c3ccc(OC)cc3[C@H]2c2ccc(-c3ccccc3)cc2)cc1 (relative stereo) | 57.5 | – |
| COc1ccc([C@@H]2c3c(OC)cc(OC)cc3C(=O)[C@H]2c2cc(OC)cc(OC)c2)cc1 (relative stereo) | 61 | – |
| COc1ccc([C@@H]2C(=O)c3ccc(OC)cc3[C@H]2c2ccc(C)cc2)cc1 (relative stereo) | 47.4 | – |
| CCOC(=O)[C@@H]1c2c(OC)cc(OC)cc2C(=O)[C@H]1c1cc(OC)cc(OC)c1 (relative stereo) | 64.6 | – |
| COc1cc(OC)cc([C@@H]2C(=O)c3cc(OC)cc(OC)c3[C@H]2Cc2ccccc2)c1 (relative stereo) | 86.9 | – |
| COc1ccc(C2C(=O)c3ccc(OC)cc3C2c2ccccc2)cc1 (racemic) [listing 1 of 2 here] | – | Activity [2]: inactive; inhibition [3]: Dose-dependent effect; Activity [4]: inactive; inhibition [5]: Dose-dependent effect; Activity [6]: Dose-dependent effect; Activity [7]: Dose-dependent effect; Activity [8]: Dose-dependent effect; inhibition [9]: Dose-dependent effect |
| COc1cc(OC)cc([C@@H]2C(=O)c3cc(OC)cc(OC)c3[C@H]2c2ccc(OC(F)(F)F)cc2)c1 (relative stereo) | 65.6 | – |
| COc1ccc([C@@H]2C(=O)c3ccc(OC)cc3[C@H]2c2ccc(C(F)(F)F)cc2)cc1 (relative stereo) | 80 | – |
| COc1ccc([C@@H]2C(=O)c3ccc(OC)cc3[C@H]2C2CCCCC2)cc1 (relative stereo) | 85.7 | – |
| COc1ccc([C@@H]2C(=O)c3ccc(OC)cc3[C@H]2c2cccc(F)c2)cc1 (relative stereo) | 80 | – |
| COc1ccc(C2C(=O)c3ccc(OC)cc3C2c2ccccc2)cc1 (racemic) [listing 2 of 2 here] | 87.6 | logP [10]: 1.77; Activity [11]: Dose-dependent effect; solubility [12]: 68.7 µg/mL (≈ 199 µM); solubility [13]: 46.5 µg/mL (≈ 135 µM); LD50 at 336 h [14]: 275 mg/kg; Activity [15]: Toxic; solubility [16]: 38.3 µg/mL (≈ 111 µM); Activity [17]: Non-toxic; IC50 ([5]; Mus musculus, RAW264.7): 23.2 µM |
| COc1ccc([C@@H]2C(=O)c3ccc(OC)cc3[C@H]2c2cc(OC)cc(OC)c2)cc1 (relative stereo) | 51.6 | – |
| COc1cc(OC)cc([C@@H]2C(=O)c3cc(OC)cc(OC)c3[C@H]2c2cccc(F)c2)c1 (relative stereo) | 65.7 | – |
| COc1cc(OC)cc(C2C(O)c3cc(OC)cc(OC)c3C2c2ccccc2)c1 (configuration not stated) | 76.3 | – |
| COc1ccc([C@@H]2C(=O)c3ccc(OC)cc3[C@H]2c2ccc3ccccc3c2)cc1 (relative stereo) | 58.7 | – |
| COc1cc(OC)cc([C@@H]2C(=O)c3cc(OC)cc(OC)c3[C@H]2c2ccc(OCc3ccccc3)cc2)c1 (relative stereo) | 65.8 | – |
| COc1ccc([C@@H]2c3cc(OC)ccc3C(=O)[C@H]2c2ccc(OC)cc2)cc1 (relative stereo) | 79.3 | – |
| COc1ccc([C@@H]2C(=O)c3ccc(OC)cc3[C@H]2c2ccc(F)cc2)cc1 | 85.9 | – |

| Compound | inhibition at 50 µM [1] [%] | also measured |
| --- | --- | --- |
| COc1ccc(C2C(=O)c3ccc(OC)cc3C2c2ccccc2)cc1 (single isomer, unassigned; (+)) [listing 1 of 2 here] | – | IC50 ([5]; raw264.7): 23.5 µM |
| COc1ccc([C@@H]2C(=O)c3ccc(OC)cc3[C@H]2c2ccc(OC(F)(F)F)cc2)cc1 (relative stereo) | 76.3 | – |
| CCOc1ccc([C@@H]2c3c(OC)cc(OC)cc3C(=O)[C@H]2c2cc(OC)cc(OC)c2)cc1 (relative stereo) | 80.9 | – |
| COc1cc(OC)cc([C@@H]2C(=O)c3cc(OC)cc(OC)c3[C@H]2c2ccccc2)c1 (relative stereo) | 69.2 | – |
| COc1cc(OC)cc([C@@H]2C(=O)c3cc(OC)cc(OC)c3[C@H]2C2CCCCC2)c1 (relative stereo) | 77.3 | – |
| COc1cc(OC)cc([C@@H]2c3c(OC)cc(OC)cc3C(=O)[C@H]2c2cc(OC)cc(OC)c2)c1 (relative stereo) | 59.4 | – |
| COc1cc(OC)cc([C@@H]2C(=O)c3cc(OC)cc(OC)c3[C@H]2c2ccc(C)cc2)c1 | 83.3 | – |
| COc1cc(OC)cc([C@@H]2C(=O)c3cc(OC)cc(OC)c3[C@H]2c2ccc3ccccc3c2)c1 (relative stereo) | 47.4 | – |
| COc1ccc(C2C(=O)c3ccc(OC)cc3C2c2ccccc2)cc1 (single isomer, unassigned; (-)) [listing 1 of 2 here] | – | inhibition [5]: Dose-dependent effect |
| COc1ccc(C2C(=O)c3ccc(OC)cc3C2c2ccccc2)cc1 (single isomer, unassigned; (+)) [listing 2 of 2 here] | – | inhibition [5]: Dose-dependent effect |
| Oc1ccc(/C=C/c2cc(O)cc(O)c2)cc1 [RESVERATROL] | 35 | – |
| COc1cc(OC)cc([C@@H]2C(=O)c3cc(OC)cc(OC)c3[C@H]2c2ccc(C(F)(F)F)cc2)c1 (relative stereo) | 71.8 | – |
| COc1cc(OC)cc([C@@H]2C(=O)c3cc(OC)cc(OC)c3[C@H]2c2ccc(F)cc2)c1 (relative stereo) | 77.3 | – |
| COc1cc(OC)cc([C@@H]2C(=O)c3cc(OC)cc(OC)c3[C@H]2c2ccc(O)cc2)c1 (relative stereo) | 65.6 | – |
| COc1ccc(C2C(=O)c3ccc(OC)cc3C2c2ccccc2)cc1 (single isomer, unassigned; (-)) [listing 2 of 2 here] | – | LD50 [18]: 275 mg/kg; IC50 ([5]; raw264.7): 23.7 µM |
| COc1cc(OC)cc([C@@H]2C(=O)c3cc(OC)cc(OC)c3[C@H]2c2ccc(-c3ccccc3)cc2)c1 (relative stereo) | 73.9 | – |
| CCOc1ccc([C@@H]2c3cc(OC)ccc3C(=O)[C@H]2c2ccc(OC)cc2)cc1 (relative stereo) | 84.4 | – |
